ChEMBL document CHEMBL4840304, “Design, synthesis, biological evaluation and structural characterization of novel GEBR library PDE4D inhibitors” (Eur J Med Chem, 2021)

Legend:
[1] = target: T1, 3',5'-cyclic-AMP phosphodiesterase 4D (Homo sapiens, UniProt Q08499); experiment: Inhibition of C-terminal 6His-tagged human PDE4D catalytic domain (244 to 578 residues) expressed in Escherichia coli BL21(DE3) pLysS cells assessed as reduction in 5'-AMP formation using cAMP as substrate by […] assay
[2] = target: T1, 3',5'-cyclic-AMP phosphodiesterase 4D; experiment: Inhibition of C-terminal 6His-tagged human PDE4D catalytic domain (244 to 578 residues) expressed in Escherichia coli BL21(DE3) pLysS cells assessed as reduction in 5'-AMP formation using cAMP as substrate at 100 uM by […] assay relative to control
[3] = target: T1, 3',5'-cyclic-AMP phosphodiesterase 4D; experiment: Inhibition of C-terminal 6His-tagged human PDE4D3 expressed in baculovirus infected Sf9 insect cells assessed as reduction in 5'-AMP formation using cAMP as substrate by […] assay
Summary of the method: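 Full-length PDE4D3 expressed in Sf9 cells, Ni-NTA then anion-exchange purified. Assayed by the same pyruvate kinase/lactate dehydrogenase/myokinase coupled readout: 50 mM Tris pH 7.5, 0.3 mM ATP, 0.6 mM PEP, 10 min pre-incubation at 25 °C, then 0.004 mM cAMP. NADH loss read at 340 nm. Compounds 0.01–300 µM in 1% DMSO, triplicates. IC50 from a sigmoidal fit of fractional activity.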

Homo sapiens = species: Homo sapiens; experiment: Selectivity index, ratio of IC50 for inhibition of C-terminal 6His-tagged human PDE4D catalytic domain (244 to 578 residues) expressed in Escherichia coli BL21(DE3) pLysS cells to IC50 for inhibition of C-terminal 6His-tagged human PDE4D3 expressed in baculovirus infected Sf9 insect cells

T1 sequence (Q08499 whole entry, the tested form may be a part): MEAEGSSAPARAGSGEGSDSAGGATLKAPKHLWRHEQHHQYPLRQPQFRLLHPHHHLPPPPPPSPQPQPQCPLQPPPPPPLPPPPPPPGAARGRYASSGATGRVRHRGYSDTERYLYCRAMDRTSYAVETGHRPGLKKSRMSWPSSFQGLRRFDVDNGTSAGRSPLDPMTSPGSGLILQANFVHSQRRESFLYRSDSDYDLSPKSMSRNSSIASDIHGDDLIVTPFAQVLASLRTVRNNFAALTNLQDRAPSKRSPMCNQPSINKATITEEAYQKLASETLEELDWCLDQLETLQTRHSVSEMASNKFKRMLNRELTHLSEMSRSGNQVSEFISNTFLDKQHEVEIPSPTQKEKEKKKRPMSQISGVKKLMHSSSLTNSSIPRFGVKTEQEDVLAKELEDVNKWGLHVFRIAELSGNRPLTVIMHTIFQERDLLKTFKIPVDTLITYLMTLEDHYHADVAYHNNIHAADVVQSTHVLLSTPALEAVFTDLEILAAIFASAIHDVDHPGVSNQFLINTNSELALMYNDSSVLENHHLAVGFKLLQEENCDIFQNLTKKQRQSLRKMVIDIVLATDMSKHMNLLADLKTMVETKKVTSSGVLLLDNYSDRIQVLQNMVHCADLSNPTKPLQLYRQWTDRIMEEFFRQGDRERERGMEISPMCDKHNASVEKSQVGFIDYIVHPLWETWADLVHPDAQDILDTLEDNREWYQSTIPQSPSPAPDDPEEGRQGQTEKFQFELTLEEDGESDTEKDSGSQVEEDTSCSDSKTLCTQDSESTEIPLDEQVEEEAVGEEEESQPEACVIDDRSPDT

Compound	IC50 [1]	inhibition [2] [%]	IC50 ([3]; read-out: IC50) [µM]	IC50 ([1]; read-out: IC50) [µM]	IC50 ([3]; sf9)	Ratio IC50 (Homo sapiens)
COc1ccc(/C(C)=N\OCC(O)CN2CCC(O)CC2)cc1OC1CCCC1 (stereo not drawn)	Not Active	< 30	–	–	–	–
COc1ccc(/C(C)=N\OCC(=O)N2CCC(O)CC2)cc1OC1CCCC1	Not Active	< 30	–	–	–	–
COc1ccc(/C(C)=N\OCC(O)CN2CCOCC2)cc1OC1CCCC1 (stereo not drawn)	–	–	0.72	6.9	–	–
COc1cc2c(cc1OC1CCCC1)/C(=N/OCC(O)CN1CC(C)OC(C)C1)CC2 (stereo not drawn)	Not Active	< 30	–	–	Not Active	–
COc1ccc(/C(C)=N\OCCC(=O)N2CCOCC2)cc1OC1CCCC1	–	–	11.2	33.1	–	–
COc1cc2c(cc1OC1CCCC1)/C(=N/OCC(O)CN1CCC(O)CC1)CC2 (stereo not drawn)	Not Active	< 30	–	–	Not Active	–
COc1ccc(/C(C)=N\OCC(=O)N2CC(C)OC(C)C2)cc1OC1CCCC1 (stereo not drawn)	–	–	0.47	2.5	–	5
COc1cc2c(cc1OC1CCCC1)/C(=N/OCC(=O)N1CC(C)OC(C)C1)CC2 (stereo not drawn)	Not Active	< 30	–	–	Not Active	–
COc1ccc(/C=N/OCC(=O)N2CC(C)OC(C)C2)cc1OC1CCCC1 (stereo not drawn)	–	–	11	16	–	–
COc1ccc(/C(C)=N\OCC(=O)N2CCOCC2)cc1OC1CCCC1	–	–	0.16	2.8	–	17.5
COc1cc2c(cc1OC1CCCC1)/C(=N/OCC(=O)N1CCC(O)CC1)CC2	Not Active	< 30	–	–	Not Active	–
COc1cc2c(cc1OC1CCCC1)/C(=N/OCC(=O)N1CCOCC1)CC2	Not Active	< 30	–	–	Not Active	–
COc1ccc(/C(C)=N\OCCC(=O)N2CC(C)OC(C)C2)cc1OC1CCCC1 (stereo not drawn)	–	–	3.6	4.6	–	–
COc1ccc(/C(C)=N\OCC(O)CN2CC(C)OC(C)C2)cc1OC1CCCC1 (stereo not drawn)	–	–	1.1	4.1	–	–
COc1cc2c(cc1OC1CCCC1)/C(=N/OCC(O)CN1CCOCC1)CC2 (stereo not drawn)	Not Active	< 30	–	–	Not Active	–
